Laboratory results: ChEMBL document CHEMBL3286341, “Novel, potent and selective 17β-hydroxysteroid dehydrogenase type 2 inhibitors as potential therapeutics for osteoporosis with dual human and mouse activities” (Eur J Med Chem, 2014)
Activity calls are given as the source filed them. No cut-off for these calls is given here.

Columns and labels:
[1] = molecular target: T1, 17-beta-hydroxysteroid dehydrogenase type 2 (Homo sapiens) (UniProt P37059); test: Inhibition of human placental 17beta-HSD2 microsomal fraction using tritiated estradiol as substrate assessed as formation of estrone at 1 uM by HPLC analysis relative to control
T1 sequence (whole entry): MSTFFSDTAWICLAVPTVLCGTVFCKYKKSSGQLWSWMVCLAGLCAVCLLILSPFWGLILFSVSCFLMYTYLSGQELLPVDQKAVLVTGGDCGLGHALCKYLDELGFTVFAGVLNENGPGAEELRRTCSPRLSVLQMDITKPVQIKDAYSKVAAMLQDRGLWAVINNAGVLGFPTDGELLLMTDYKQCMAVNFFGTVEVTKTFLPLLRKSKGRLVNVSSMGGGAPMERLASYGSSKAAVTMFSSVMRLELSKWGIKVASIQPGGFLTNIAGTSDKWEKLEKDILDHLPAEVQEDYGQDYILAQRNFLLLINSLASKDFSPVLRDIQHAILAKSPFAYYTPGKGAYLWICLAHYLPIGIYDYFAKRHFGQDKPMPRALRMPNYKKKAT
Summary of the method: (§1)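 Placental microsomes were incubated with tritiated E2 (500 nM final) plus NAD⁺ cofactor and test compound. Labeled E2 and E1 were separated by HPLC and quantified. Mean of three determinations, standard deviation below 20%.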

[2] = molecular target: T2, 17-beta-hydroxysteroid dehydrogenase type 2 (Homo sapiens, UniProt P37059); test: Inhibition of human placental 17beta-HSD2 microsomal fraction using tritiated estradiol as substrate assessed as formation of estrone by HPLC analysis; summary of the method: as §1
T2 sequence (P37059 whole entry): T1 sequence (whole entry)

[3] = molecular target: T3, 17-beta-hydroxysteroid dehydrogenase type 1 (Homo sapiens) (UniProt P14061); test: Inhibition of human placental 17beta-HSD1 cytosolic fraction using tritiated estrone as substrate assessed as formation of estradiol at 1 uM by HPLC analysis relative to control
T3 sequence (whole entry): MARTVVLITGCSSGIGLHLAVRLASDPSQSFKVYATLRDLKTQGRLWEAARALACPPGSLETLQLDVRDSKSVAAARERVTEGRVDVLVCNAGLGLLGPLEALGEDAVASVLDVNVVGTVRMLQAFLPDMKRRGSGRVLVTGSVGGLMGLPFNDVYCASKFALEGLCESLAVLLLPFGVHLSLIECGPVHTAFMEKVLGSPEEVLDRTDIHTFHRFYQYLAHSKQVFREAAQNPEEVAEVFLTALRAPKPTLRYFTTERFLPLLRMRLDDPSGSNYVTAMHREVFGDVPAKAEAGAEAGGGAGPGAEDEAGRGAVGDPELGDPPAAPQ
Summary of the method: (§2)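 Cytosolic fraction from placenta served as the enzyme source, incubated with tritiated E1 (500 nM final), NADH cofactor and test compound. E1 and E2 were separated by HPLC and the labeled species quantified. Mean of three determinations.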

[4] = molecular target: T4, 17-beta-hydroxysteroid dehydrogenase type 1 (Homo sapiens, UniProt P14061); test: Inhibition of human placental 17beta-HSD1 cytosolic fraction using tritiated estrone as substrate assessed as formation of estradiol by HPLC analysis; summary of the method: as §2
T4 sequence (P14061 whole entry): T3 sequence (whole entry)

Homo sapiens = species on record: Homo sapiens; test: Selectivity factor, ratio of IC50 for human placental 17beta-HSD1 cytosolic fraction to IC50 for placental 17beta-HSD2 microsomal fraction
Summary of the method: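 Selectivity factor calculated as IC50(h17β-HSD1)/IC50(h17β-HSD2), both IC50 values taken from the placental cytosolic and microsomal radiolabel HPLC assays.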

[5] = molecular target: T5, Estradiol 17-beta-dehydrogenase 2 (Mus musculus) (UniProt P51658); test: Inhibition of mouse liver 17beta-HSD2 microsomal fraction using tritiated estradiol as substrate assessed as formation of estrone at 1 uM by HPLC analysis relative to control
T5 sequence (whole entry): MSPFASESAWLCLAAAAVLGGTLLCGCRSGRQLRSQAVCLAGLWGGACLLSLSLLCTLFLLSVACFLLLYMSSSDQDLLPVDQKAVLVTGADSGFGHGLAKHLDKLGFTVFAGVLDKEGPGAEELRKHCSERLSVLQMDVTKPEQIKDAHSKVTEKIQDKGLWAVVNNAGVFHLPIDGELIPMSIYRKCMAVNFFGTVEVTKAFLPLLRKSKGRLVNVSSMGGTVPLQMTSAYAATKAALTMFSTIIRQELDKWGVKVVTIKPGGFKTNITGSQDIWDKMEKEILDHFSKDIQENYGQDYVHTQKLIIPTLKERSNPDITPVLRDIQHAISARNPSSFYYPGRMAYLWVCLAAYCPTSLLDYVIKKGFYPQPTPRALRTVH
Summary of the method: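 Mouse liver microsomes were used, following the same procedure as the human type 2 assay: tritiated E2 at 500 nM with NAD⁺, and E1 formation quantified after HPLC separation.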

[6] = molecular target: T6, Estrogen receptor (Homo sapiens) (UniProt P03372); test: Displacement of [3H]-estradiol from recombinant human estrogen receptor-alpha by liquid scintillation counting analysis relative to estradiol
T6 sequence (whole entry): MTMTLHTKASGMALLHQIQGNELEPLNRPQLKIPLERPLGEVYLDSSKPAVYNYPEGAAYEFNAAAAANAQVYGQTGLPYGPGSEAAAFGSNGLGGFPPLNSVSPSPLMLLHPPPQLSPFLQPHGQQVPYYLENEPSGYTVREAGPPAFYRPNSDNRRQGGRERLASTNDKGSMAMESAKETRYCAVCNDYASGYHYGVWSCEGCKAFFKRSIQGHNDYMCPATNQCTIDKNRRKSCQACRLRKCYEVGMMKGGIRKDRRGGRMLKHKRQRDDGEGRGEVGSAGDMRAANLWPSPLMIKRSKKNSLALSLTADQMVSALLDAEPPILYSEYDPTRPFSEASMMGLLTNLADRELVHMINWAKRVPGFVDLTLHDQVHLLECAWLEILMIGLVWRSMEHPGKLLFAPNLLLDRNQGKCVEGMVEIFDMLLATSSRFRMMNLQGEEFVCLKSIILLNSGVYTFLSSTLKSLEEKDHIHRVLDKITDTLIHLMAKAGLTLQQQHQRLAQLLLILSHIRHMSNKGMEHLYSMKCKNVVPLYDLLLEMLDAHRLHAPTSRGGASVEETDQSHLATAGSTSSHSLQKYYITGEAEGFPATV
Summary of the method: (§3)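 Competitive binding with [³H]-E2; compounds in DMSO at 5% final. Non-specific binding was set with unlabeled E2 at 100-fold the tracer: 300 nM for ERα, 1000 nM for ERβ. Bound complexes were captured on hydroxyapatite and counted by liquid scintillation. Concentrations displacing 50% were read from sigmoidal curves, with E2 run in each experiment. RBA[%] = IC50(E2)/IC50(compound) × 100.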

[7] = molecular target: Estrogen receptor beta (Homo sapiens) (UniProt Q92731); test: Displacement of [3H]-estradiol from recombinant human estrogen receptor-beta by liquid scintillation counting analysis relative to estradiol; summary of the method: as §3
Estrogen receptor beta (Homo sapiens), sequence (Q92731 whole entry): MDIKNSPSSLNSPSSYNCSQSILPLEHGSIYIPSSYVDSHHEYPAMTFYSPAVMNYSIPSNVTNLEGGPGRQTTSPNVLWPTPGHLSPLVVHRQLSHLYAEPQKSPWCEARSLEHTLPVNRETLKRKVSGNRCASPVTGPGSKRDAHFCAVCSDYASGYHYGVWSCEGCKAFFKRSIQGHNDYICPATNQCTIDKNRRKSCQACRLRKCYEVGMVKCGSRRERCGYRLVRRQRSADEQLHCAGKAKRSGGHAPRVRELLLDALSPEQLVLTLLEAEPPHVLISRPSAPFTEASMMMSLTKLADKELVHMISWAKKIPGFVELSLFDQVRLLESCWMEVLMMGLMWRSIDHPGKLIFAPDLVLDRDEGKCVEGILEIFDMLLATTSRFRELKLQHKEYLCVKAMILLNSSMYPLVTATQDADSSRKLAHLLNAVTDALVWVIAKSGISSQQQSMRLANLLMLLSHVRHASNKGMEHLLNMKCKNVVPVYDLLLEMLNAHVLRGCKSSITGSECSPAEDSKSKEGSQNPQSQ

Structure (SMILES)	inhibition [1] [%]	IC50 [2] [nM]	inhibition [3]	IC50 [4] [nM]	Ratio IC50 (Homo sapiens)	inhibition [5]	RBA [6] [%]	RBA [7] [%]
CN(C(=O)c1cc(-c2cccc(O)c2)sc1-c1cccc(O)c1)c1cccc(O)c1	74	362	29%	2490	7	42%	–	–
O=C(Cc1cccc(O)c1)c1ccc(-c2cccc(O)c2)s1	37	–	43%	–	–	inactive	–	–
CC(C)(C(=O)c1ccc(-c2cccc(O)c2)s1)c1cccc(O)c1	73	357	54%	336	1	42%	–	–
Cc1cc(-c2cccc(O)c2)sc1-c1cccc(O)c1	–	–	–	–	2	inactive	–	–
Oc1cccc(-c2cc(-c3cccc(O)c3)c(-c3cccc(O)c3)s2)c1	–	–	–	–	2	inactive	< 0.1	< 0.1
COc1cccc(-c2ccc(C(=O)N(C)Cc3cccc(O)c3)s2)c1F	–	–	inactive	–	73	–	–	–

Other lines, results leading:

inhibition [1] [%]	IC50 [2] [nM]	inhibition [3]	IC50 [4] [nM]	Ratio IC50 (Homo sapiens)	inhibition [5]	RBA [6] [%]	RBA [7] [%]	Structure (SMILES)
–	–	–	–	14	16%	–	–	CN(Cc1cccc(O)c1)C(=O)c1ccc(-c2cccc(O)c2)s1
–	–	inactive	> 10000	> 250	26%	–	–	COc1cccc(CN(C)C(=O)c2ccc(-c3cccc(OC)c3)s2)c1
–	–	–	–	–	–	< 0.1	< 0.1	COc1cccc(-c2csc(C(=O)N(C)c3cccc(OC)c3)c2)c1
17	–	inactive	–	–	12%	–	–	COc1cccc(CC(=O)c2ccc(-c3cccc(OC)c3)s2)c1
